Measured values as given in PMC7228743 (Science Advances, 2020).

Legend:
hGLP-1R = hGLP-1R (Homo sapiens, UniProt P43220); experiment: In vitro GLP-1R activation assay; assay type: cell-based; settings: ratio of cAMP EC50 values, 39.79 nM versus […]
Serum stability assay = assay type: in vitro ADME; settings: 25% (v/v) pooled human serum, 37°C, 24 hours; RP-HPLC peak area at 215 nm
How it was run: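 Peptides dissolved in H2O/MeCN (70:30 v/v), diluted into 25% (v/v) aqueous pooled serum from human male AB plasma, and held at 37°C for 24 hours. Samples were quenched with an equal volume of MeCN on ice for 20 min, then centrifuged at 4°C for 15 min. Supernatant was diluted in H2O (0.1% TFA) to 0.1 mg/ml and run on RP-HPLC. Intact peptide was taken from the elution peak area at 215 nm.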

Sequence of hGLP-1R (P43220 24-463): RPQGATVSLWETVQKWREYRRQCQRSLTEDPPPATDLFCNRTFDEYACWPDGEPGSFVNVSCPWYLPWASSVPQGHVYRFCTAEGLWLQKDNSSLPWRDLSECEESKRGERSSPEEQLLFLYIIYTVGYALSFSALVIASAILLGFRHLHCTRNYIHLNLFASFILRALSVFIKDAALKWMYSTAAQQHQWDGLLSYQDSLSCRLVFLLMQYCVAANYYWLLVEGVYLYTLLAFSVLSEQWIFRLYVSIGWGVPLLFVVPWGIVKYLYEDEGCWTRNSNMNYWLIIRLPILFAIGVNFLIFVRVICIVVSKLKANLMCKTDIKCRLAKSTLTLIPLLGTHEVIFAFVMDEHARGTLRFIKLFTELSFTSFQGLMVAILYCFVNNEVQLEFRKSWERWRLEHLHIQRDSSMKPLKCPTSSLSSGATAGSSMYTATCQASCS

| Potency of 3 relative to capped GLP-1 2 (fold lower) (hGLP-1R) | Stability in the presence of serum (in words) (Serum stability assay) | SMILES |
| --- | --- | --- |
| ~ 10 fold | remarkable stability | CC[C@H](C)[C@@H](CN(CC(=O)N[C@@H](Cc1c[nH]c2ccccc12)CN(CC(=O)N[C@H](CN(CC(=O)NCCN(CC(N)=O)S(=O)(=O)CCN)S(=O)(=O)CCN)C(C)C)S(=O)(=O)CC(C)C)S(C)(=O)=O)NC(=O)CN(C[C@H](CCC(=O)O)NC(=O)CN(C[C@H](C)NC(=O)CN(C[C@H](CCCCN)NC(=O)CN(C[C@H](CCC(=O)O)NC(=O)CN(C[C@H](Cc1ccc(O)cc1)NC(=O)CN(C[C@H](CO)NC(=O)CN(C[C@H](CC(=O)O)NC(=O)CN(C[C@@H](NC(=O)CN(C[C@@H](NC(=O)CN(C[C@H](CCC(=O)O)NC(=O)CN(C[C@H](Cc1ccccc1)NC(C)=O)S(C)(=O)=O)S(C)(=O)=O)[C@@H](C)O)S(=O)(=O)Cc1ccccc1)[C@@H](C)O)S(C)(=O)=O)S(=O)(=O)CC(C)C)S(C)(=O)=O)S(=O)(=O)CC(C)C)S(C)(=O)=O)S(C)(=O)=O)S(=O)(=O)CCN)S(=O)(=O)Cc1ccccc1 [compound 3] |
|  | remarkable stability | CC[C@H](C)[C@@H](CN(CC(=O)N[C@@H](Cc1c[nH]c2ccccc12)CN(CC(=O)N[C@H](CN(CC(=O)NCCN(CC(N)=O)S(=O)(=O)CCN)S(=O)(=O)CCN)C(C)C)S(=O)(=O)CC(C)C)S(C)(=O)=O)NC(=O)CN(C[C@H](CCC(=O)O)NC(=O)CN(C[C@H](C)NC(=O)CN(C[C@H](CCCCN)NC(=O)CN(C[C@H](CCC(=O)O)NC(=O)CN(C[C@H](Cc1ccc(O)cc1)NC(=O)CN(C[C@H](CO)NC(=O)CN(C[C@H](CC(=O)O)NC(=O)CN(C[C@@H](NC(=O)CN(C[C@@H](NC(=O)CN(C[C@H](CCC(=O)O)NC(=O)CN(C[C@H](Cc1ccccc1)NC(C)=O)S(C)(=O)=O)S(C)(=O)=O)[C@@H](C)O)S(=O)(=O)Cc1ccccc1)[C@@H](C)O)S(C)(=O)=O)S(=O)(=O)CC(C)C)S(=O)(=O)c1ccc(OC)cc1)S(=O)(=O)CC(C)C)S(C)(=O)=O)S(C)(=O)=O)S(=O)(=O)CCN)S(=O)(=O)Cc1ccccc1 [compound 5] |
